This note sets out measurements from ChEMBL document CHEMBL1177882, “Novel bisstyryl derivatives of bakuchiol: targeting oral cavity pathogens” (2010).

Test [1] deals with Streptococcus mutans. The experiment in a line: Antibacterial activity against Streptococcus mutans ATCC 25175 after 48 hrs by broth microdilution method. In kind it is functional. Particulars: ATCC 25175, 48 h.
The subject of test [2] is Actinomyces viscosus. Description: Antibacterial activity against Actinomyces viscosus ATCC 15987 after 48 hrs by broth microdilution method. It counts as functional. Particulars: ATCC 15987, 48 h. For orientation: In broth dilution the organism is exposed to a series of concentrations in liquid medium.
Test [3] has as its system Streptococcus sanguinis. Description: Antibacterial activity against Streptococcus sanguinis ATCC 10556 after 48 hrs by broth microdilution method. In kind it is functional. The conditions noted are these: ATCC 10556, 48 h.
Test [4] relates to Fusobacterium nucleatum. Description: Antibacterial activity against Fusobacterium nucleatum ATCC 10953 after 48 hrs by broth microdilution method. In kind it is functional. The conditions noted are these: ATCC 10953, 48 h. In a few lines:
(§1)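 Broth microdilution MIC for obligate anaerobes, run in their growth media (Wilkins–Chalgren for F. nucleatum and P. intermedia; supplemented Todd Hewitt broth for P. gingivalis). Inoculum suspended in Brucella broth, final 5 × 10^6 cfu/ml. Twofold dilutions, final 0.12–128 µg/ml. Incubated anaerobically (90% N2/5% H2/5% CO2) at 37 °C for 48 h; MIC is the lowest concentration without turbidity.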

The subject of test [5] is Prevotella intermedia. Description: Antibacterial activity against Prevotella intermedia ATCC 25611 after 48 hrs by broth microdilution method. Particulars: ATCC 25611, 48 h. It counts as functional. In short, it runs like this:
as §1

The subject of test [6] is Porphyromonas gingivalis. The experiment in a line: Antibacterial activity against Porphyromonas gingivalis ATCC 33277 after 48 hrs by broth microdilution method. Particulars: ATCC 33277, 48 h. In kind it is functional. In short, it runs like this:
as §1

Test [7] relates to Fusobacterium nucleatum. The experiment in a line: Ratio of compound MIC to bakuchiol MIC for sFusobacterium nucleatum ATCC 10953. It counts as functional.
In test [8] the test system is Porphyromonas gingivalis. Description: Ratio of compound MIC to bakuchiol MIC for Porphyromonas gingivalis ATCC 33277. It counts as functional.
Test [9] concerns Streptococcus mutans. Description: Ratio of compound MIC to bakuchiol MIC for Streptococcus mutans ATCC 25175. In kind it is functional.
In test [10] the test system is Actinomyces viscosus. Description: Ratio of compound MIC to bakuchiol MIC for Actinomyces viscosus ATCC 15987. It counts as functional.
Test [11] has as its system Streptococcus sanguinis. The experiment in a line: Ratio of compound MIC to bakuchiol MIC for Streptococcus sanguinis ATCC 10556. In kind it is functional.
Test [12] has as its system Prevotella intermedia. The experiment in a line: Ratio of compound MIC to bakuchiol MIC for Prevotella intermedia ATCC 25611. It counts as functional.
Test [13] relates to Streptococcus mutans. The experiment in a line: Antibacterial activity against Streptococcus mutans ATCC 25175 assessed as inhibition of biofilm formation after 18 hrs. It counts as functional. In a few lines: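 Single-species S. mutans biofilm grown in flat-bottom polystyrene wells, BHI with 2% sucrose, 6 × 10^7 cfu/ml final, compound twofold 0.12–128 µg/ml, 18 h at 37 °C in 5% CO2. Wells rinsed with PBS pH 7.2, methanol-fixed, stained with 0.1% crystal violet, eluted in 95% ethanol, A595 read. % inhibition relative to untreated control; MBIC50 is the lowest concentration giving ≥50% inhibition.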

Test [14] deals with Streptococcus mutans. The experiment in a line: Antibacterial activity against Streptococcus mutans ATCC 25175 assessed as decrease in cell viability at 2 time MIC after 60 mins by serial dilution method relative to control. It counts as functional. In short, it runs like this:
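S. mutans suspension from an 18 h culture (~1 × 10^9 cfu/ml) diluted 1:20 into phosphate buffer containing compound at 2 × MIC. Incubated 60 min at 37 °C, then serially diluted in saline and plated on BHI agar. Colonies counted after 48 h at 37 °C in 5% CO2; viability given as CFU/ml relative to untreated cells.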

Test [15] concerns Streptococcus mutans. The experiment in a line: Antibacterial activity against Streptococcus mutans ATCC 25175 assessed as increase of cell membrane permeability at 2 time MIC after 60 mins propidium iodide staining by flow cytometry. In kind it is functional, organism-based. In a few lines:
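Overnight BHI culture of S. mutans washed into 50 mmol/l sodium phosphate pH 7.1 (~1 × 10^9 cfu/ml), diluted 1:20 into buffer with compound at 2 × MIC. Incubated 60 min at room temperature; aliquots diluted in buffer and stained with propidium iodide at 10 µg/ml final on ice. The percentage of PI-stained cells was measured by flow cytometry.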

Test [16] has as its system Streptococcus mutans. The experiment in a line: Antibacterial activity against Streptococcus mutans ATCC 25175 assessed as 280 nm absorbing material release at 2 time MIC after 60 mins by spectrophotometric analysis. It counts as functional, organism-based. In a few lines: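 S. mutans prepared in 50 mmol/l phosphate pH 7.1 (~1 × 10^9 cfu/ml) was exposed to compound at 2 × MIC for 60 min at 37 °C. Supernatant taken after centrifugation (10,000 g, 10 min) and read at A280. Release is expressed as % of a total-release control made by lysozyme treatment (100 µg/ml, 60 min, 37 °C) plus sonication.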

The subject of test [17] is Streptococcus mutans. The experiment in a line: Antibacterial activity against Streptococcus mutans ATCC 25175 after 24 hrs by broth microdilution method. Particulars: ATCC 25175, 24 h.
Test [18] deals with Actinomyces viscosus. The experiment in a line: Antibacterial activity against Actinomyces viscosus ATCC 15987 after 24 hrs by broth microdilution method. Particulars: ATCC 15987, 24 h.
The test system of test [19] is Streptococcus sanguinis. Description: Antibacterial activity against Streptococcus sanguinis ATCC 10556 after 24 hrs by broth microdilution method. Particulars: ATCC 10556, 24 h.
For test [20], the system named is Streptococcus mutans. Description: Ratio of compound MBIC50 to bakuchiol MBIC50 for Streptococcus mutans ATCC 25175. In kind it is functional. In short, it runs like this:
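MBIC50 from crystal-violet S. mutans biofilm assay (BHI + 2% sucrose, 18 h, 37 °C, 5% CO2, A595 read) for each compound, divided by the bakuchiol MBIC50 from the same assay.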

Converted amounts (≈) assume the structure as drawn. The source made the active and inactive calls. Bounds are passed on as bounds.

One may read the MBC as the smallest concentration meeting the test's criterion for killing. In general, MIC refers to the smallest concentration in the dilution series that meets the test's criterion for growth inhibition. Lower therefore signals inhibition by little substance. On to `COc1ccc(/C=C/[C@@](C)(/C=C/c2ccc(O)cc2)CCC=C(C)C)cc1`, for which the MBC was 2 µg/mL (≈ 5.52 µM) in test [1]; 2 µg/mL (≈ 5.52 µM) in test [2]; 2 µg/mL (≈ 5.52 µM) in test [3]; 8 µg/mL (≈ 22.1 µM) in [4]; 4 µg/mL (≈ 11 µM) in [5]; 1 µg/mL (≈ 2.76 µM) in [6]. The MIC in [4] is 8 µg/mL (≈ 22.1 µM); in [5] it was 2 µg/mL (≈ 5.52 µM); in test [6] it was 0.5 µg/mL (≈ 1.38 µM); in test [17], 1 µg/mL (≈ 2.76 µM); in test [18] it was 2 µg/mL (≈ 5.52 µM); in [19], 2 µg/mL (≈ 5.52 µM). The Ratio in test [7] is 0.25; in test [8] it was 2; in [9], 2; in [10] it was 2; in [11], 2; in test [12] it was 2. For the same molecule, the MBIC50 in test [13] came to 2 µg/mL. For the same molecule, in test [14], the Activity was greater than 80%. The outcome in test [15] and in test [16] was Active.

On to `COc1ccc(/C=C/[C@](C)(/C=C/c2ccc(O)cc2)CCC=C(C)C)cc1`, for which the minimum bactericidal concentration (MBC) came out at 1 µg/mL (≈ 2.76 µM) in test [1]; 1 µg/mL (≈ 2.76 µM) in test [2]; 1 µg/mL (≈ 2.76 µM) in test [3]; 32 µg/mL (≈ 88.3 µM) in test [4]; 1 µg/mL (≈ 2.76 µM) in test [5]; 0.5 µg/mL (≈ 1.38 µM) in test [6]. Also, the minimum inhibitory concentration (MIC) in [4] was 16 µg/mL (≈ 44.1 µM); in test [5] it was 0.5 µg/mL (≈ 1.38 µM); in test [6], 0.25 µg/mL (≈ 0.69 µM); in [17], 0.5 µg/mL (≈ 1.38 µM); in test [18], 0.5 µg/mL (≈ 1.38 µM); in [19], 0.5 µg/mL (≈ 1.38 µM). In addition, the Ratio in [7], in [8], in test [9], in test [10], in test [11] and in [12] was 2 each time. Moreover, in test [13], the MBIC50 came to 1 µg/mL. Also, in test [14], the Activity is given as greater than 80%. Moreover, the outcome in [15] and in test [16] was Active.

With `CC(C)=CCC[C@](C)(/C=C/c1ccc(O)cc1)/C=C/c1ccc(F)cc1`, the minimum bactericidal concentration (MBC) was 4 µg/mL (≈ 11.4 µM) in test [1]; 8 µg/mL (≈ 22.8 µM) in [2]; 8 µg/mL (≈ 22.8 µM) in [3]; greater than 128 µg/mL in test [4]; 4 µg/mL (≈ 11.4 µM) in test [5]; 4 µg/mL (≈ 11.4 µM) in [6]. Besides, the MIC is greater than 128 µg/mL in [4]; 2 µg/mL (≈ 5.71 µM) in test [5]; 2 µg/mL (≈ 5.71 µM) in test [6]; 4 µg/mL (≈ 11.4 µM) in test [17]; 4 µg/mL (≈ 11.4 µM) in [18]; 4 µg/mL (≈ 11.4 µM) in test [19]. Further, in test [13], the MBIC50 stood at 8 µg/mL. In test [20], the Ratio is 2.

For the molecule `CC(C)=CCCC(C)(/C=C/c1ccc(O)cc1)/C=C/c1ccc(O)cc1`, the minimal bactericidal concentration (MBC) was 1 µg/mL (≈ 2.87 µM) in test [1]; 1 µg/mL (≈ 2.87 µM) in [2]; 1 µg/mL (≈ 2.87 µM) in test [3]; greater than 128 µg/mL in test [4]; 1 µg/mL (≈ 2.87 µM) in test [5]; 1 µg/mL (≈ 2.87 µM) in [6]. For the same molecule, the MIC in test [4] was greater than 128 µg/mL; in [5], 0.25 µg/mL (≈ 0.717 µM); in [6], 0.25 µg/mL (≈ 0.717 µM); in [17], 0.5 µg/mL (≈ 1.43 µM); in test [18] it was 0.5 µg/mL (≈ 1.43 µM); in [19] it was 0.25 µg/mL (≈ 0.717 µM). Moreover, the MBIC50 in test [13] is 1 µg/mL. For the same molecule, in test [14], the Activity is greater than 80%. In addition, the result in test [15] and in test [16] was Active.
